Data set [1] is described as follows: Selectivity ratio of IC50 for KCNQ1 to KCNQ2.
The target of data set [2] is T1, Potassium voltage-gated channel subfamily KQT member 2 (Homo sapiens, UniProt O43526). Put plainly: Antagonist activity at KCNQ2 expressed in CHO cells incubated for 3 mins by automated patch clamp assay. The data set is classed as functional, cell-based.
Data set [3] deals with T1, Potassium voltage-gated channel subfamily KQT member 2. Put plainly: Agonist activity at KCNQ2 expressed in CHO cells incubated for 3 mins by automated patch clamp assay. The data set is classed as functional, cell-based. A digest of the protocol: (§1)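 Ionworks Quattro population patch clamp on CHO cells stably expressing KCNQ2, 7,000 cells/well in extracellular solution (mM: 137 NaCl, 4 KCl, 1 MgCl2, 1.8 CaCl2, 10 HEPES, 10 glucose, pH 7.4), amphotericin B (50 μg/ml) perforation. Held -90 mV, 2,000 ms step to -10 mV; steady-state current at pulse end before and 3 min after compound; % change versus pre-compound current. Cells >100 pA and seal >30 MΩ only.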

Another data set has as its system Plasma. In words: Fraction unbound in rat plasma. Type of data set: ADME, cell-free.
A further data set deals with Brain. In words: Fraction unbound in rat brain homogenate. The data set is classed as ADME, tissue-based.
A short description of data set [4]: Drug uptake in Sprague-Dawley rat brain at 10 mg/kg, ip after 1 hr by LC/MS analysis. Type of data set: ADME, organism-based. More on the design: dose 10 mg/kg, route intraperitoneal. Particulars: read-out: Drug uptake. A digest of the protocol:
(§2)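 Male Sprague-Dawley rats (250 g) dosed 10 mg/kg i.p., formulated 3 mg/mL in 10% Tween 80/sterile water. Blood (cardiac puncture) and brain taken at 1 h. Brain washed in cold PBS, frozen, homogenized 1:3 (w/w) in 70:30 isopropanol:water. Plasma and homogenate precipitated with acetonitrile containing carbamazepine internal standard, diluted 1:1 with water, quantified by ESI LC/MS/MS using MRM in positive mode.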

The nature of data set [5]: Plasma concentration in Sprague-Dawley rat at 10 mg/kg, ip after 1 hr by LC.MS analysis. Type of data set: ADME, organism-based. More on the design: dose 10 mg/kg, route intraperitoneal. In short, it runs like this:
as §2

For data set [6], the target named is Voltage-gated inwardly rectifying potassium channel KCNH2 (Homo sapiens, UniProt Q12809). In words: Inhibition of human ERG.
The nature of data set [7]: Inhibition of KATP.
Data set [8] in a line: Inhibition of N-type calcium channel at 10 uM.
Data set [9] can be described thus: Inhibition of L-type calcium channel at 10 uM.
For data set [10], the target named is Melatonin receptor type 1A (Homo sapiens) (UniProt P48039). Put plainly: Inhibition of human MT1 at 10 uM.
Data set [11] addresses T2, Potassium voltage-gated channel subfamily KQT member 4 (Homo sapiens, UniProt P56696).
T2 sequence (P56696 whole entry): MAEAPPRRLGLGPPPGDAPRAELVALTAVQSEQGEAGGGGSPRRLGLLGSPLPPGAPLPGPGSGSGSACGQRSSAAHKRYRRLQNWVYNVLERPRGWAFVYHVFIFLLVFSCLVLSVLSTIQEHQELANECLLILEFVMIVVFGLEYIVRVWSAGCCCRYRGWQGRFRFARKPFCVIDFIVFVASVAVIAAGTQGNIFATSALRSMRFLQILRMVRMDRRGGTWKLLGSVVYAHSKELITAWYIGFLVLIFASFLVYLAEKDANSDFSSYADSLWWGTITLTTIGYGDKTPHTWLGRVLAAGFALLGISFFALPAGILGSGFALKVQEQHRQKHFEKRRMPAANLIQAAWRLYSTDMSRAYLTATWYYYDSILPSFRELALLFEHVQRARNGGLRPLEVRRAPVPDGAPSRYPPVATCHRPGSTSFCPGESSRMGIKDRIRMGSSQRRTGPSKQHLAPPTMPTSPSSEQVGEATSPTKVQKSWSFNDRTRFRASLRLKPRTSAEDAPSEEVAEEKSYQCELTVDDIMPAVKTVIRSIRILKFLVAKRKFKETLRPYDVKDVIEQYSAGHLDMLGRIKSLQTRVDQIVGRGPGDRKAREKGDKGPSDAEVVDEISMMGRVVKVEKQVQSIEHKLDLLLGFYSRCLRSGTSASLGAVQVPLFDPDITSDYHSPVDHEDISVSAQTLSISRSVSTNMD
In words: Antagonist activity at KCNQ4 expressed in CHO cells incubated for 3 mins by automated patch clamp assay. Type of data set: functional, cell-based. A digest of the protocol:
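Population patch clamp on CHO cells stably expressing KCNQ4, freshly dislodged at 7,000 cells/well in extracellular solution (mM: 137 NaCl, 4 KCl, 1 MgCl2, 1.8 CaCl2, 10 HEPES, 10 glucose, pH 7.4). Cells were perforated with 50 μg/ml amphotericin B, held at -70 mV, and stepped to +40 mV. Current was measured at +40 mV before and after 3 min compound exposure and expressed as percent change in the same well.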

For data set [12], the target named is Voltage-gated potassium channel, KQT; KCNQ2(Kv7.2)/KCNQ3(Kv7.3) (Homo sapiens, UniProt O43525+O43526). Put plainly: Antagonist activity at KCNQ2/Q3 expressed in CHO cells incubated for 3 mins by automated patch clamp assay.
The target of data set [13] is T3, Potassium voltage-gated channel subfamily KQT member 1 (Homo sapiens, UniProt P51787).
T3 sequence (P51787 whole entry): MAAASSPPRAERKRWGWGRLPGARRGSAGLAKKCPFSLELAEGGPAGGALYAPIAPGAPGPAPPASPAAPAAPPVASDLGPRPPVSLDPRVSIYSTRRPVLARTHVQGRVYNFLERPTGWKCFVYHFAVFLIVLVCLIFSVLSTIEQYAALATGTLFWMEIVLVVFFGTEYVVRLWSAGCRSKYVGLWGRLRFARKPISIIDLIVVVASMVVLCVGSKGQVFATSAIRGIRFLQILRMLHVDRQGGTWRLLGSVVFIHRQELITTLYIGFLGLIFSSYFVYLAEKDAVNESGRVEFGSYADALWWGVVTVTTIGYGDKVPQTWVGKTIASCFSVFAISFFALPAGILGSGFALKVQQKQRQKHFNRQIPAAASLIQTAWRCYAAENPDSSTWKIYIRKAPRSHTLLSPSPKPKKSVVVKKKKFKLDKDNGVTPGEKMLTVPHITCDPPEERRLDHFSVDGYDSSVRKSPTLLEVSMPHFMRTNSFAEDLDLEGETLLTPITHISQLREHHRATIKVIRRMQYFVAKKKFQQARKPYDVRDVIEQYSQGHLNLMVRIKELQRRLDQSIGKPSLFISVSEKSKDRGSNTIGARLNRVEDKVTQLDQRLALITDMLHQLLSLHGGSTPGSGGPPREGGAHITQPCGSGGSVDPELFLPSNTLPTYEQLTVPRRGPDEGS
Put plainly: Antagonist activity at KCNQ1 expressed in CHO cells incubated for 3 mins by automated patch clamp assay.

For data set [14], the target named is Voltage-gated potassium channel, IKs; KCNQ1(Kv7.1)/KCNE1(MinK) (Homo sapiens, UniProt P15382+P51787). In words: Antagonist activity at KCNQ1/E1 expressed in CHO cells incubated for 3 mins by automated patch clamp assay.
In the next data set the target is Cytochrome P450 2D6 (Homo sapiens, UniProt P10635).
The next data set addresses Cytochrome P450 2C9 (Homo sapiens, UniProt P11712).
In the next data set the target is T4, Cytochrome P450 1A2 (Homo sapiens, UniProt P05177).
T4 sequence (P05177 whole entry): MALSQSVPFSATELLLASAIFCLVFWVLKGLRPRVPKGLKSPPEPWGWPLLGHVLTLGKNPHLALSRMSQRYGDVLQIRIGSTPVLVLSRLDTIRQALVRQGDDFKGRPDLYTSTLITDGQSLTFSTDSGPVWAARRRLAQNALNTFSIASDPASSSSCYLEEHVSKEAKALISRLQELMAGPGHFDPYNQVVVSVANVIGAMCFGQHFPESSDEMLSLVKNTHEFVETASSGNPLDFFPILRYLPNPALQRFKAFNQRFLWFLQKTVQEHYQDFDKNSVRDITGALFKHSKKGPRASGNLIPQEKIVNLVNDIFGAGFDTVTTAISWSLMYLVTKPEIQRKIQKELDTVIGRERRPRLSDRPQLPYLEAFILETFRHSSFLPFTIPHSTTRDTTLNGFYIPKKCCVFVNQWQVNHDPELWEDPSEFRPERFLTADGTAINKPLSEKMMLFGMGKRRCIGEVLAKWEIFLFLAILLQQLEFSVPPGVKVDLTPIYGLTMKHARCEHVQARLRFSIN

Data set [15] has as its target T1, Potassium voltage-gated channel subfamily KQT member 2. In words: Agonist activity at KCNQ2 expressed in CHO cells at 30 uM incubated for 3 mins by automated patch clamp assay. Type of data set: functional, cell-based. In short, it runs like this:
as §1

Active and inactive are the calls of the source. The rule behind the calls is not given here. A value given as a limit tells only on which side of the number the result lay.

T1 sequence (O43526 whole entry): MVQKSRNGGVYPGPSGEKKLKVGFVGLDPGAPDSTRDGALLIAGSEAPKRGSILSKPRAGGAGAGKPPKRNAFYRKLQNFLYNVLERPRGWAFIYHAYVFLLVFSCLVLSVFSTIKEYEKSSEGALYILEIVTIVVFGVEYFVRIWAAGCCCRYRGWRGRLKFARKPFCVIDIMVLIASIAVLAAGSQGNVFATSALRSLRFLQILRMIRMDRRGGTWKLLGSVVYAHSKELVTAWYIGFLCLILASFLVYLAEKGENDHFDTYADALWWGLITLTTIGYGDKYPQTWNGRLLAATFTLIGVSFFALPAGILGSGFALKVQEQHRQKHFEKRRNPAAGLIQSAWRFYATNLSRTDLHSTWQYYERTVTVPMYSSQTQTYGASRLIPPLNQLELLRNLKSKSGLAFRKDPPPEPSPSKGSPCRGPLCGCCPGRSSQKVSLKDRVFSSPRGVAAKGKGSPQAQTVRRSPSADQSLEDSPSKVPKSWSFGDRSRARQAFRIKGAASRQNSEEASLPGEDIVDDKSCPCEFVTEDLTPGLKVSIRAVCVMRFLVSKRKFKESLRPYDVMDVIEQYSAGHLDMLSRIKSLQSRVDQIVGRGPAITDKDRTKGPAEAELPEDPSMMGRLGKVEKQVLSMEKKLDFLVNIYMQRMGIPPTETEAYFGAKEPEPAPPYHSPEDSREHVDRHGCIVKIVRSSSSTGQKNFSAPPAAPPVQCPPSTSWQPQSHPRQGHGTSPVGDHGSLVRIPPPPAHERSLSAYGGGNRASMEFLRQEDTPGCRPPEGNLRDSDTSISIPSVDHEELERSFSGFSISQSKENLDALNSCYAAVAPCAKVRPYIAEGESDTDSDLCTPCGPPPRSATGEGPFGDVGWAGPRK
Melatonin receptor type 1A (Homo sapiens), sequence (P48039 whole entry): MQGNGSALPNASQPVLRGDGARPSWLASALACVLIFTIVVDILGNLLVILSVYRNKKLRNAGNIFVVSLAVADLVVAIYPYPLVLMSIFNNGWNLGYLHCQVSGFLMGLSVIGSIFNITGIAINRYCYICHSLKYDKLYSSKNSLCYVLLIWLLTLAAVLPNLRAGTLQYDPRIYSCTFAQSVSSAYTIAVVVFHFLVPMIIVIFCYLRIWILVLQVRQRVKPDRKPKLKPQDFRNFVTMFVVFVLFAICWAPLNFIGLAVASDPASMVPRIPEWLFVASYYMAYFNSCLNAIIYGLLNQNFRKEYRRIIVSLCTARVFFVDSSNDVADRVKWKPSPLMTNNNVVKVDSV
Cytochrome P450 2D6, sequence (P10635 whole entry): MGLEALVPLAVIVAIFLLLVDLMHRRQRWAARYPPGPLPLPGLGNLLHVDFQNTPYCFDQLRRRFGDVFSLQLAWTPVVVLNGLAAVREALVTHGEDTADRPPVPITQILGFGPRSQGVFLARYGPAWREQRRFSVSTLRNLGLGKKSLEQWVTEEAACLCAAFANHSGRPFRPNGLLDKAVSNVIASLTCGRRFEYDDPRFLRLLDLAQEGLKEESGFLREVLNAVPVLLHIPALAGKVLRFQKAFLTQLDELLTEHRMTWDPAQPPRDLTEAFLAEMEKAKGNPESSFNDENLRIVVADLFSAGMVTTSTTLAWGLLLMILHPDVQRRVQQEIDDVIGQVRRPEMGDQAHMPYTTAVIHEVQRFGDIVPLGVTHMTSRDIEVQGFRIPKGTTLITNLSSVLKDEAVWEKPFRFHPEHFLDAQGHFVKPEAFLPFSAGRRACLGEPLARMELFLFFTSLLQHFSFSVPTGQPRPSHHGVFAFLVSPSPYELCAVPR
Voltage-gated potassium channel, KQT; KCNQ2(Kv7.2)/KCNQ3(Kv7.3), sequence (O43526 whole entry): as the sequence (O43526 whole entry) above
Voltage-gated potassium channel, KQT; KCNQ2(Kv7.2)/KCNQ3(Kv7.3), sequence (O43525 whole entry): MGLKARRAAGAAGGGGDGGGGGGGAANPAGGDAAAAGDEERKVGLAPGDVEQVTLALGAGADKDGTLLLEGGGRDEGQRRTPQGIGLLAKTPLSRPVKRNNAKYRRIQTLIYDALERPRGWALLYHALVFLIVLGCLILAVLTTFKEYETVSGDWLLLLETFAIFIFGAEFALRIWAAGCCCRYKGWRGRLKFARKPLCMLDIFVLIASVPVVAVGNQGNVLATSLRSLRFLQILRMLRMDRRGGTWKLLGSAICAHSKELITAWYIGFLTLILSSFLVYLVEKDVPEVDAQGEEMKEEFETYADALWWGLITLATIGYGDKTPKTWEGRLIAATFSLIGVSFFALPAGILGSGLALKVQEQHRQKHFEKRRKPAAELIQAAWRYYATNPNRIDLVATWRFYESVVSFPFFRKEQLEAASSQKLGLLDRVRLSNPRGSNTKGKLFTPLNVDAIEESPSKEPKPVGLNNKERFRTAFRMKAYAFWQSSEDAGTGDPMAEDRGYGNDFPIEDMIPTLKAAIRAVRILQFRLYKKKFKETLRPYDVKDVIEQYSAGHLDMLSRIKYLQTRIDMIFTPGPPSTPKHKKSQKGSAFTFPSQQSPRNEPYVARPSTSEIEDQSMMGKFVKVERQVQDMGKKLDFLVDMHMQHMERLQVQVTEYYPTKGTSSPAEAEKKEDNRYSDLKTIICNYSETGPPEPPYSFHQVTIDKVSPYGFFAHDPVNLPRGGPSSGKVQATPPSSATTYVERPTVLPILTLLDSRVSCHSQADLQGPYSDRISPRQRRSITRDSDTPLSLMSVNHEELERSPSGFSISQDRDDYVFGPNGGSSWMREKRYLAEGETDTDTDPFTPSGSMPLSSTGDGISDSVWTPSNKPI
Voltage-gated inwardly rectifying potassium channel KCNH2, sequence (Q12809 whole entry): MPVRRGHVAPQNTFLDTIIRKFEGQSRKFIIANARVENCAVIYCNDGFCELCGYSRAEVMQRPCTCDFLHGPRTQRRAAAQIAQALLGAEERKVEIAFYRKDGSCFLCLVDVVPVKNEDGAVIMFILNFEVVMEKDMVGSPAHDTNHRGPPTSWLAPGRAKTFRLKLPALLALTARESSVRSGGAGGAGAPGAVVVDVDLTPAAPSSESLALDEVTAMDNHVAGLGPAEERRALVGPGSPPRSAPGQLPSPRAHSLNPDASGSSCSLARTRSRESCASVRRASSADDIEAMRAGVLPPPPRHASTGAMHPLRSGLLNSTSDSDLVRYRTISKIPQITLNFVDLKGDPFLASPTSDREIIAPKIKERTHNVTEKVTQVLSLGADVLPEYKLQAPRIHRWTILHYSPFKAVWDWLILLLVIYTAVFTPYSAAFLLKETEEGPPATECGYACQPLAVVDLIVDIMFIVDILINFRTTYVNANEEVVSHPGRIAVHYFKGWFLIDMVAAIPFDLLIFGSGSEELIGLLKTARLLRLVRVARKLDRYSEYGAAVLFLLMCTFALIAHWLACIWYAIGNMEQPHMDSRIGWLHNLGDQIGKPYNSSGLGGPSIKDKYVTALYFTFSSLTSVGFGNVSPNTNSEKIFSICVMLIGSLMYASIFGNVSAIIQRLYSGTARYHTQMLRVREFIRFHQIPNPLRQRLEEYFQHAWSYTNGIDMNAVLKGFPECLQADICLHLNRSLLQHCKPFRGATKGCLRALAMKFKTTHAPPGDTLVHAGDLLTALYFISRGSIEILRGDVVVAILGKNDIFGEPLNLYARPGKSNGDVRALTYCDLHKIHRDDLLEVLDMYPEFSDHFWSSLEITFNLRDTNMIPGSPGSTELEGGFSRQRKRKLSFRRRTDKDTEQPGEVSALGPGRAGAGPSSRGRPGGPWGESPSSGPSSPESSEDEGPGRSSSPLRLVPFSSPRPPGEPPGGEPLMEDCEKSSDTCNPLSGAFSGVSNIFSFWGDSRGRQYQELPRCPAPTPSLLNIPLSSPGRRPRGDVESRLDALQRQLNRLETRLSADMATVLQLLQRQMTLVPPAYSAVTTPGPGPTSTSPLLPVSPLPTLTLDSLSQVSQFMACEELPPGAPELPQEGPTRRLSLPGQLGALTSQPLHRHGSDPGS
Cytochrome P450 2C9, sequence (P11712 whole entry): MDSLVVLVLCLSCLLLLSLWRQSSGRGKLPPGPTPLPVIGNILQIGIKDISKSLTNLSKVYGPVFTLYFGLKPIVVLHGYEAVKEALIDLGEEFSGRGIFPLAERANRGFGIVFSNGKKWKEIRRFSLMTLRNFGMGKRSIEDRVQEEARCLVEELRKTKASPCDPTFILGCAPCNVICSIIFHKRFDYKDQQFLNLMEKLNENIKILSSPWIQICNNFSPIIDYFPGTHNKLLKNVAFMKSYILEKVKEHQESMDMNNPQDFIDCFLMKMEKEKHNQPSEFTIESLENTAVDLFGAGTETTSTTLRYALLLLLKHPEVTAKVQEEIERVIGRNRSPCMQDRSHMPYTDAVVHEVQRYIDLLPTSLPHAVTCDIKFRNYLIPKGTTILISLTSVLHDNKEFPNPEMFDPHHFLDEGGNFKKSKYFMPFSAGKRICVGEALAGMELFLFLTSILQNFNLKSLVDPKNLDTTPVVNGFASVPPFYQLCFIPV

As to `CCC(C(=O)Nc1ccccc1N1CCCC1)c1ccc(F)cc1` (racemic), the Ratio IC50 in data set [1] was > 40. For the same compound, half-maximal inhibition in data set [2] (IC50) was put at 130 nM.

As to `CCC(C(=O)Nc1ccccc1N1CCCC1)c1ccccc1F` (racemic), the Ratio IC50 in data set [1] was > 40. In addition, it took 440 nM to reach half-maximal inhibition in data set [2] (IC50).

For the compound `CCC(C(=O)Nc1ccccc1N1CCCC1)c1cccc(C)c1` (racemic), the Ratio IC50 in data set [1] is > 40. In data set [2], this compound yielded an IC50 of 330 nM.

Regarding `C[C@H](C(=O)Nc1ccccc1N1CCCC1)c1ccccc1`, in data set [1], the Ratio IC50 is > 40.

In turn, `CN(C)c1ccccc1NC(=O)Cc1cccc(Cl)c1` had an EC50 in data set [3] of 27400 nM.

For `O=C(Cc1ccc(F)cc1)Nc1ccccc1N1CCCC1`, the EC50 in data set [3] was found to be 700 nM. This EC50 lies about 39-fold lower than the previous one.

As to `COc1cccc(CC(=O)Nc2ccccc2N2CCCC2)c1`, the midpoint of the response in [3], the EC50, lay at 2350 nM.

As to `CC[C@H](C(=O)Nc1ccccc1N1CCCCC1)c1ccccc1`, the Ratio IC50 in [1] is > 40.

For the compound `CC[C@H](C(=O)Nc1ccccc1N1CCCC1)c1ccccc1`, the Fu in the data set with Plasma was 0.6%; in the data set on Brain, 0.3%. Further, the concentration at 1 h in [4] was found to be 208 ng/g; in data set [5], 116 ng/mL. For the same compound, the “inhibition (INH)” value in data set [6] was “Not Active”. Moreover, the inhibition entry in data set [7], in data set [8] and in data set [9] was “inactive” throughout. The compound also returned an inhibition in [10] of 61%. Besides, the IC50 in data set [11] was 200 nM; in data set [12], 120 nM; in [13] it was 2920 nM; in data set [14], 8120 nM; in data set [2], 70 nM; against Cytochrome P450 2D6, 19900 nM. Moreover, the IC50 came out at 18900 nM at Cytochrome P450 2C9 and 6100 nM against Cytochrome P450 1A2.

`Cc1cccc(CC(=O)Nc2ccccc2N2CCCC2)c1` returned an EC50 in data set [3] of 1320 nM.

As to `CCC(C(=O)Nc1ccccc1N1CCCC1)c1cccc(OC)c1` (racemic), the Ratio IC50 in [1] is > 40. Moreover, in data set [2], the IC50 amounted to 120 nM.

As to `CCC(C(=O)Nc1ccccc1N1CCCC1)c1cccc(F)c1` (racemic), in data set [1], the Ratio IC50 was > 40. For the same compound, half-maximal inhibition in data set [2] (IC50) was put at 360 nM.

Consider `O=C(Cc1ccccc1Cl)Nc1ccccc1N1CCCC1`, for which the EC50 in data set [3] worked out at 950 nM.

On to `CCC(C(=O)Nc1ccccc1N1CCCC1)c1cccc(Cl)c1` (racemic), for which the Ratio IC50 in data set [1] was > 40. The same compound showed an IC50 in [2] of 240 nM.

On to `CCC(C(=O)Nc1ccccc1N1CCCC1)c1ccc(Cl)cc1` (racemic), for which, in data set [1], the Ratio IC50 is > 40. The compound also came in with an IC50 in data set [2] of 280 nM.

In the case of `O=C(Cc1ccc(Cl)cc1)Nc1ccccc1N1CCCC1`, in [3], the EC50 was found to be 800 nM.

On to `CCC(C(=O)Nc1ccccc1N1CCCC1)c1cccc(C(F)(F)F)c1` (racemic), for which, in data set [1], the Ratio IC50 is > 40. The same compound showed an IC50 in data set [2] of 390 nM.

As for `O=C(Cc1ccc(F)c(F)c1)Nc1ccccc1N1CCCC1`, the midpoint of the response in data set [3], the EC50, lay at 1730 nM.

`O=C(Cc1ccccc1F)Nc1ccccc1N1CCCC1`: the inhibition in data set [15] worked out at 26.6%.

For the origin of these results see ChEMBL document CHEMBL2163245 (J Med Chem, 2012).
